# Results taken from ChEMBL document CHEMBL1759978, “Synthesis and biological evaluation of fatty acyl ester derivatives of 2',3'-didehydro-2',3'-dideoxythymidine” (Bioorg Med Chem Lett, 2011).
# Active and inactive are the calls of the source. The calls are words filed in the database; no cut-off is given here.
# Tests used:
# [1] = tested on: CCRF-CEM; assay: Cellular uptake in human CCRF-CEM cells at 10 uM after 1 to 8 hrs by flow cytometry; format: ADME, cell-based
# Method in brief: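 CCRF-CEM T lymphoblastoid cells grown to 70% confluency, then exposed to 10 of the fluorescein-tagged conjugates for 1, 2, 4 and 8 h, with DMSO and free 5(6)-carboxyfluorescein as controls. Uptake was read by flow cytometry in the FITC channel as the mean fluorescence of 10,000 cells, in triplicate.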
# [2] = tested on: CCRF-CEM; assay: Cellular uptake in human CCRF-CEM cells at 10 uM after 1 hr by real time fluorescence microscopy; format: ADME, cell-based
# Method in brief: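 Live CCRF-CEM cells were incubated 1 h with 10 of the fluorescein-labelled conjugates, with DMSO and free 5(6)-carboxyfluorescein as controls, then imaged by fluorescence light microscopy.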
# [3] = tested on: Human immunodeficiency virus 1; assay: Antiviral activity against Human immunodeficiency virus 1 3B infected in human SupT1 cells by cell-associated transmission assay; format: functional, organism-based; conditions: SUP-T1
# [4] = tested on: Human immunodeficiency virus 1; assay: Antiviral activity against Human immunodeficiency virus 1 BAL by MAGI assay; format: functional, organism-based
# [5] = tested on: Human immunodeficiency virus 1; assay: Antiviral activity against Human immunodeficiency virus 1 3B by MAGI assay; format: functional, organism-based
# [6] = tested on: HeLa; assay: Cytotoxicity against human HeLa P4/R5 cells by MTS assay; format: cell-based; conditions: read-out: EC50 (the source's name)
# [7] = species: Homo sapiens; assay: Spermicidal activity against human sperm assessed as sperm tail response at 1 mg/ml for 10 mins by microscopy relative to control; format: functional
# [8] = species: Homo sapiens; assay: Spermicidal activity against human sperm assessed as immobolizing sperm treated for 10 mins by microscopy relative to control; format: functional
# [9] = tested on: CCRF-CEM; assay: Cellular uptake in human CCRF-CEM cells at 10 uM after 1 to 8 hrs measured after 5 mins trypsin wash off by flow cytometry relative to control; format: ADME, cell-based
# [10] = tested on: Human immunodeficiency virus 1; assay: Antiviral activity against Human immunodeficiency virus 1 infected in human CEM-SS cells assessed as inhibition of viral replication; format: functional, organism-based; conditions: Human immunodeficiency virus 1, CEM-SS
SMILES,Drug uptake [1],Drug uptake [2],EC50 [3] [µM],EC50 [4] [µM],EC50 [5] [µM],Drug uptake [9],EC50 [10] [µM],CC50 [6] [µM],Activity [7],Activity [8]
Cc1cn([C@H]2C=C[C@@H](COC(=O)CCNC(=O)c3ccc(-c4c5ccc(=O)cc-5oc5cc(O)ccc45)c(C(=O)O)c3)O2)c(=O)[nH]c1=O,Not Active,Not Active,–,–,–,–,–,–,–,–
O=C(O)c1ccc2c(c1)C1(OC2=O)c2ccc(O)cc2Oc2cc(O)ccc21,–,Not Active,–,–,–,–,–,–,–,–
Cc1cn([C@H]2C=C[C@@H](CO)O2)c(=O)[nH]c1=O [STAVUDINE],–,–,136,28.1,26.8,–,–,–,–,–
Cc1cn([C@H]2C=C[C@@H](COC(=O)CCCCCCCCCCCNC(=O)c3ccc(-c4c5ccc(=O)cc-5oc5cc(O)ccc45)c(C(=O)O)c3)O2)c(=O)[nH]c1=O,Active,Active,–,–,–,Active,–,–,–,–
CCSCCCCCCCCCCCC(=O)O,–,–,–,–,–,–,9.4,–,–,–

# Now from value to compound, other results behind:
Drug uptake [1],Drug uptake [2],EC50 [3] [µM],EC50 [4] [µM],EC50 [5] [µM],Drug uptake [9],EC50 [10] [µM],SMILES,CC50 [6] [µM],Activity [7],Activity [8]
–,–,46.5,5.8,14.4,–,–,CCSCCCCCCCCCCCC(=O)OC[C@@H]1C=C[C@H](n2cc(C)c(=O)[nH]c2=O)O1,> 200,inactive,inactive
–,–,> 206,2.3,14.9,–,–,Cc1cn([C@H]2C=C[C@@H](COC(=O)CCCCCCCCCCCBr)O2)c(=O)[nH]c1=O,> 200,–,–
–,–,22.4,3.1,6.7,–,–,Cc1cn([C@H]2C=C[C@@H](COC(=O)CCCCCCCCCCCN=[N+]=[N-])O2)c(=O)[nH]c1=O,> 200,inactive,inactive
–,–,> 230,12.4,78.3,–,–,CCCCCCCCCCCCCC(=O)OC[C@@H]1C=C[C@H](n2cc(C)c(=O)[nH]c2=O)O1,> 200,inactive,inactive
